Here are results for 4 compounds from ChEMBL document CHEMBL1121657, “Effects of 1-arylpyrroles and naphthoflavones upon cytochrome P-450 dependent monooxygenase activities” (J Med Chem, 1981).

For test [1], the species on record is Rattus norvegicus. The test can be described thus: Compound was evaluated for alpha -rate constant, in liver microsomes from 3-methylcholanthrene-exposed rats. Conditions: Microsome. The method, boiled down:
(§1)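 Rats (male Sprague-Dawley, 75-125 g) dosed ip with 3MC or βNF, 50 mg/kg in corn oil, on 3 successive days; liver microsomes isolated day 4. 7-Ethoxycoumarin deethylation (2.5-300 μM substrate) measured with inhibitor present; KM and Vmax by Eisenthal–Cornish-Bowden direct linear method. Ki from x-intercept of least-squares KM/Vmax vs [I]; αKi from x-intercept of 1/Vmax vs [I].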

The species entered for test [2] is Rattus norvegicus. The test can be described thus: Michaelis-Menten constant for 7-ethoxycoumarin deethylation in rat liver microsomes exposed to 3-methylcholanthrene at concentration of 200 uM. Conditions: Microsome. The method, boiled down: (§2)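 Liver microsomes from male Sprague-Dawley rats given 3MC or βNF ip (50 mg/kg/day, corn oil, 3 days), harvested day 4. NADPH-regenerating system in 0.1 M Tris-HCl pH 7.4. Substrate 2.5-300 μM final. Inhibitor added from methanol stock. Reaction started with 0.375-0.56 mg microsomal protein, run 4 min at 37 °C, stopped with TCA. 7-Hydroxycoumarin fluorescence read at pH 10.3. At least four assays per substrate concentration. KM and Vmax by direct linear method, with distribution-free 95% confidence limits.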

Test [3] is filed under the species Rattus norvegicus. The test can be described thus: Michaelis-Menten constant for 7-ethoxycoumarin deethylation in rat liver microsomes exposed to 3-methylcholanthrene at concentration of 50 nM. To be noted: Microsome.
Test [4] is filed under the species Rattus norvegicus. The test can be described thus: Maximum rate constant for 7-ethoxycoumarin deethylation in rat liver microsomes 3-methylcholanthrene at concentration of 50 nM. Conditions: Microsome.
For test [5], the species on record is Rattus norvegicus. In words: Maximum rate constant for 7-ethoxycoumarin deethylation in rat liver microsomes exposed to beta-naphthoflavone at concentration of 1000 uM. Conditions: Microsome. The method, boiled down:
as §2

The species entered for test [6] is Rattus norvegicus. In words: Maximum rate constant for 7-ethoxycoumarin deethylation in rat liver microsomes exposed to beta-naphthoflavone at 500 uM. Conditions: Microsome. The method, boiled down: as §2
The species entered for test [7] is Rattus norvegicus. In words: Maximum rate constant for 7-ethoxycoumarin deethylation in rat liver microsomes 3-methylcholanthrene at concentration of 100 nM. To be noted: Microsome.
Test [8] is filed under the species Rattus norvegicus. The test can be described thus: Michaelis-Menten constant for 7-ethoxycoumarin deethylation in rat liver microsomes exposed to beta-naphthoflavone at 500 uM. Conditions: Microsome. The method, boiled down: (§3)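 Liver microsomes from young male Sprague-Dawley rats (75-125 g) given the inducer ip in corn oil at 50 mg/kg on 3 successive days, microsomes isolated on day 4. 7-Ethoxycoumarin (2.5 to 300 μM final) in 0.1 M Tris-HCl pH 7.4 with NADPH-regenerating system. Reaction started with microsomal protein (0.375-0.56 mg), run 4 min at 37 °C, stopped with TCA. 7-Hydroxycoumarin read fluorometrically at pH 10.3. Inhibitor added from methanol stock, ≥4 assays per condition. KM/Vmax obtained by the Eisenthal–Cornish-Bowden direct linear method with 95% distribution-free confidence limits.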

Test [9] in a line: Compound was evaluated for inhibition constant, in liver microsomes from 3-methylcholanthrene-exposed rats. Details: species or system Rattus norvegicus, Microsome.
The species entered for test [10] is Rattus norvegicus. In words: Compound was evaluated for alpha -rate constant, in liver microsomes from beta-naphthoflavone-exposed rats. Conditions: Microsome. The method, boiled down:
as §1

The species entered for test [11] is Rattus norvegicus. In words: Michaelis-Menten constant for 7-ethoxycoumarin deethylation in rat liver microsomes exposed to beta-naphthoflavone at 1500 nM. To be noted: Microsome.
For test [12], the species on record is Rattus norvegicus. In words: Michaelis-Menten constant for 7-ethoxycoumarin deethylation in rat liver microsomes exposed to beta-naphthoflavone at 1000 nM. Conditions: Microsome.
Test [13] in a line: Compound was evaluated for inhibition constant, in liver microsomes from beta-naphthoflavone-exposed rats. Details: species or system Rattus norvegicus, Microsome.
For test [14], the species on record is Rattus norvegicus. The test can be described thus: Michaelis-Menten constant for 7-ethoxycoumarin deethylation in rat liver microsomes exposed to 3-methylcholanthrene at concentration of 100 uM. Conditions: Microsome. The method, boiled down:
as §2

Test [15] is filed under the species Rattus norvegicus. The test can be described thus: Maximum rate constant for 7-ethoxycoumarin deethylation in rat liver microsomes 3-methylcholanthrene at concentration of 200 nM. To be noted: Microsome.
For test [16], the species on record is Rattus norvegicus. In words: Maximum rate constant for 7-ethoxycoumarin deethylation in rat liver microsomes exposed to beta-naphthoflavone at concentration of 1500 uM. Conditions: Microsome. The method, boiled down:
as §2

For test [17], the species on record is Rattus norvegicus. The test can be described thus: Maximum rate constant for 7-ethoxycoumarin deethylation in rat liver microsomes exposed to beta-naphthoflavone at 1 uM. Conditions: Microsome. The method, boiled down: as §2
Test [18] is filed under the species Rattus norvegicus. The test can be described thus: Maximum rate constant for 7-ethoxycoumarin deethylation in rat liver microsomes exposed to beta-naphthoflavone at 5 uM. To be noted: Microsome. The method, boiled down: as §2
The species named for test [19] is Rattus norvegicus. The test can be described thus: Maximum rate constant for 7-ethoxycoumarin deethylation in rat liver microsomes exposed to beta-naphthoflavone at 2.5 uM. To be noted: Microsome. The method, boiled down:
as §2

Test [20] is filed under the species Rattus norvegicus. The test can be described thus: Michaelis-Menten constant for 7-ethoxycoumarin deethylation in rat liver microsomes exposed to beta-naphthoflavone at 2.5 uM. Conditions: Microsome. The method, boiled down:
as §2

For test [21], the species on record is Rattus norvegicus. The test can be described thus: Michaelis-Menten constant for 7-ethoxycoumarin deethylation in rat liver microsomes exposed to beta-naphthoflavone at 1 uM. To be noted: Microsome. The method, boiled down:
as §2

For test [22], the species on record is Rattus norvegicus. The test can be described thus: Michaelis-Menten constant for 7-ethoxycoumarin deethylation in rat liver microsomes exposed to beta-naphthoflavone at 5 uM. To be noted: Microsome. The method, boiled down:
as §2

Test [23] is filed under the species Rattus norvegicus. The test can be described thus: Maximum rate constant for 7-ethoxycoumarin deethylation in rat liver microsomes exposed to 3-methylcholanthrene at 5 uM. To be noted: Microsome. The method, boiled down: as §2
The species named for test [24] is Rattus norvegicus. In words: Michaelis-Menten constant for 7-ethoxycoumarin deethylation in rat liver microsomes exposed to beta-naphthoflavone at 100 uM. To be noted: Microsome. The method, boiled down: as §2
The species entered for test [25] is Rattus norvegicus. In words: Maximum rate constant for 7-ethoxycoumarin deethylation in rat liver microsomes exposed to beta-naphthoflavone at 100 uM. Conditions: Microsome. The method, boiled down:
as §2

The species entered for test [26] is Rattus norvegicus. The test can be described thus: Michaelis-Menten constant for 7-ethoxycoumarin deethylation in rat liver microsomes 3-methylcholanthrene at a concentration of 5 uM. To be noted: Microsome. The method, boiled down:
as §2

Test [27] is filed under the species Rattus norvegicus. The test can be described thus: Compound was evaluated for alpha inhibition constant, in liver microsomes from 3-methylcholanthrene-exposed rats. Conditions: Microsome. The method, boiled down:
as §1

The species entered for test [28] is Rattus norvegicus. In words: Michaelis-Menten constant for 7-ethoxycoumarin deethylation in rat liver microsomes exposed to 3-methylcholanthrene at concentration of 10 uM. To be noted: Microsome. The method, boiled down: as §2
Test [29] is filed under the species Rattus norvegicus. In words: Michaelis-Menten constant for 7-ethoxycoumarin deethylation in rat liver microsomes exposed to beta-naphthoflavone at 50 uM. Conditions: Microsome. The method, boiled down: as §3
Test [30] is filed under the species Rattus norvegicus. In words: Michaelis-Menten constant for 7-ethoxycoumarin deethylation in rat liver microsomes exposed to beta-naphthoflavone at 200 uM. Conditions: Microsome. The method, boiled down: as §2
For test [31], the species on record is Rattus norvegicus. In words: Maximum rate constant for 7-ethoxycoumarin deethylation in rat liver microsomes exposed to 3-methylcholanthrene at 50 uM. Conditions: Microsome. The method, boiled down:
as §2

Test [32] is filed under the species Rattus norvegicus. In words: Michaelis-Menten constant for 7-ethoxycoumarin deethylation in rat liver microsomes exposed to 3-methylcholanthrene at a concentration of 5 uM. To be noted: Microsome. The method, boiled down:
as §2

The species named for test [33] is Rattus norvegicus. The test can be described thus: Compound was evaluated for alpha inhibition constant, in liver microsomes from beta-naphthoflavone-exposed rats. To be noted: Microsome. The method, boiled down:
as §1

The species entered for test [34] is Rattus norvegicus. The test can be described thus: Maximum rate constant for 7-ethoxycoumarin deethylation in rat liver microsomes exposed to beta-naphthoflavone at 200 uM. To be noted: Microsome. The method, boiled down: as §2
The species named for test [35] is Rattus norvegicus. In words: Maximum rate constant for 7-ethoxycoumarin deethylation in rat liver microsomes exposed to beta-naphthoflavone at 150 uM. Conditions: Microsome. The method, boiled down: as §2
The species entered for test [36] is Rattus norvegicus. In words: Michaelis-Menten constant for 7-ethoxycoumarin deethylation in rat liver microsomes exposed to beta-naphthoflavone at 10 uM […]. Conditions: Microsome. The method, boiled down:
as §2

Test [37] is filed under the species Rattus norvegicus. In words: Michaelis-Menten constant for 7-ethoxycoumarin deethylation in rat liver microsomes exposed to beta-naphthoflavone at 150 uM. Conditions: Microsome. The method, boiled down:
as §2

The species named for test [38] is Rattus norvegicus. The test can be described thus: Maximum rate constant for 7-ethoxycoumarin deethylation in rat liver microsomes exposed to beta-naphthoflavone at 50 uM. To be noted: Microsome. The method, boiled down:
as §2

As to `O=c1cc(-c2ccccc2)oc2cc3ccccc3cc12`, the Alpha Ki in [1] worked out at 0.21 µM; in [10], 11 µM. Moreover, the Michaelis-Menten constant (Km) in [2] was 31.5 µM; in [3], 19.2 µM; in [8], 36.9 µM; in [11], 93.1 µM; in test [12], 66.3 µM; in test [14], 16.7 µM. For the same compound, the Vmax (pM min-1 mg-1) in test [4] turned out to be 150; in [5], 1240; in test [6] it was 1300; in test [7], 114; in test [15], 88; in [16], 1210. Also, the inhibitory constant (Ki) in test [9] amounted to 0.049 µM; in test [13], 0.24 µM.

Take `CC(C)c1ccccc1-n1ccnc1`: the Vmax (pM min-1 mg-1) in [17] turned out to be 734; in [18] it was 227; in test [19], 346. Besides, the Km is 35.8 µM in test [20], 22.1 µM in test [21] and 41.7 µM in test [22]. This compound gave an Alpha Ki in test [10] of 1.4 µM. This compound also showed a Ki in [13] of 0.3 µM.

Regarding `CC(C)c1ccccc1-n1cccc1`, the Vmax (pM min-1 mg-1) came to 141 in test [23], 652 in test [25], 94 in test [31] and 493 in test [34]. In addition, the Michaelis constant (Km) in [24] turned out to be 52.2 µM; in test [26], 10.2 µM; in test [28], 29.7 µM; in test [29], 44.1 µM; in test [30], 91.3 µM; in test [32], 17.9 µM. Besides, the Alpha Ki in test [27] is 60 µM; in [33] it was 270 µM. Moreover, the Ki in test [9] came out at 11 µM; in [13], 19 µM.

In the case of `c1ccc(-n2cccc2)cc1`, the Vmax (pM min-1 mg-1) in test [35] turned out to be 669; in test [25], 760; in test [38] it was 819. Further, the Km in [29] is 28.4 µM; in [36] it was 41.2 µM; in [37], 64.3 µM. Besides, in test [10], the Alpha Ki is 430 µM. In [13], this compound showed a Ki of 27 µM.
